This is a sample that favours compounds with a hit; in the whole collection about 8.2% have one here.
M1 antagonist – M1 muscarinic receptor (rat) antagonism. B-score at 10 µM. 64,000 tested, 3.4% active. CHO-M1 cells, Fluo-4 calcium, ACh EC80 antagonist mode; hits give low values. P08482;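 active means calcium fluorescence response, raw or row-and-column corrected B-score, differing from the plate sample mean either way at a set confidence level, mostly lower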
D1 mod – allosteric modulators of human D1 dopamine receptor; P21728; HEK293 D1, CRE-luciferase, dopamine EC30 potentiation; actives deviate in either direction; B-score at 10 µM; 58,000 tested, 5.9% active; AID 641;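 active means luminescence count or its row- and column-corrected plate score outside the 99.7% band of the plate's sample wells, on either side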
RORA act – RORA (human) activation; P35398; CHO-K1 Gal4-RORA LBD luciferase reporter, luminescence; percent increase over mock-subtracted basal signal; activation, % at 10 µM; 65,000 tested, 1.5% active; AID 560;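 active means activation above the mean of all tested compounds plus 3 SD, cut at about 49% in these data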;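 further: 0% = DMSO-treated RORA cells and 100% = added signal equal to DMSO minus mock-transfected cells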
HePTP inhibitor – blocks human HePTP tyrosine phosphatase; inhibition, % at 20 µM; AID 521; recombinant HePTP phosphatase activity, OD absorbance; 110,000 tested, 0.64% active; P35236; in the data active means inhibition above about 50%;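 further: plate controls were vehicle for no effect and reference inhibitor for full effect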
Target sequence (P35236 whole entry, looked up): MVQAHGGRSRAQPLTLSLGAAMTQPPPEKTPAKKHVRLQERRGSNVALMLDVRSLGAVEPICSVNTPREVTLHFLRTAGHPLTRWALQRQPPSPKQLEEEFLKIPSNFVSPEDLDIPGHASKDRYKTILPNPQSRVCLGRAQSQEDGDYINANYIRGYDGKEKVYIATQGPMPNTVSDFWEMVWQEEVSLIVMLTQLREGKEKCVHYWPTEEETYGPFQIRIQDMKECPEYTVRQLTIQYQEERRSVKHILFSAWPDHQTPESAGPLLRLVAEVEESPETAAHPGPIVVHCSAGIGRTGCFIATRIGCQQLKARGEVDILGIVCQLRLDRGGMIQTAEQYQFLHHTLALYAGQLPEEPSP
M1 ag – agonists of M1 muscarinic receptor. B-score at 10 µM. CHO-M1 cells, Fluo-4 calcium fluorescence, agonist mode; hits give high values. 64,000 tested, 3% active;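 active means fluorescence rise, raw or as B-score row- and column-corrected plate score, outside the 99.7% band of its plate's samples, either direction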
SF1 activator – activators of human nuclear receptor SF-1; activation, % at 10 µM; CHO-K1 Gal4-SF-1 LBD luciferase reporter; % increase over DMSO SF-1-specific signal; Q13285; 65,000 tested, 1.9% active;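 active means activation above the mean activation of all tested compounds plus 3 SD, cut at about 50% in these data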
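Assay system – CHO-K1 cells with Gal4–hSF-1 LBD chimera plus Gal4-driven luciferase · Quantity – 4,000 cells per well · Times – compound added 1 h post-seeding, 20 h exposure at 37 °C, 5% CO2 · Measured by – luciferase light emission · Benchmarks – DMSO and mock-transfected background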
M1 ag confirm – rat M1 muscarinic agonism, confirmation | shares compounds with M1 ag | CHO-M1 cells, Fluo-4 calcium fluorescence, agonist mode; actives lie on both sides | fluorescence change (max-min) at 10 µM | 1,700 tested, 19% active | AID 1488;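 active means fluorescence change differs from the solvent-only DMSO control mean at a set confidence level in both duplicate runs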;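 further: an EC20 dose of acetylcholine follows compound addition during the same imaging run; raw fluorescence intensity difference in instrument units with no normalization to controls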
M4 agonist ctr – activates rat M4 receptor in counter-screen for M1 agonists. shares compounds with M1 ag. CHO M4/Gqi5 cells, Fluo-4 calcium fluorescence, agonist mode; actives lie on both sides. fluorescence change (max-min) at 10 µM. 1,700 tested, 9% active. AID 1741;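 active means fluorescence change differing from the plate's solvent-only control wells at 99.7% confidence in both duplicates, whether higher or lower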
Starred values were filed as active, the others as inactive.

`O=C(c1cc(-c2ccncc2)nc2ccccc12)N1CCN(c2ccc(N3CCOCC3)nn2)CC1` gave M1 antagonist 0.35, D1 mod -0.087, RORA act 13, HePTP inhibitor 12, M1 ag 4.8*, SF1 activator 3, M1 ag confirm -22 and M4 agonist ctr -28.
CCCn1c(SCC(=O)c2cc(OC)ccc2OC)nc2c1c(=O)n(C)c(=O)n2C was read as M1 antagonist -0.063, D1 mod 1.7, RORA act 1, HePTP inhibitor 4, M1 ag -0.41 and SF1 activator 6.
CCc1ccc(-c2nc(CSCC(=O)N3CCN(c4ncccn4)CC3)c(C)o2)cc1 was read as M1 antagonist -0.46, D1 mod -3.5, RORA act -48, HePTP inhibitor 1, M1 ag 8.2*, SF1 activator -51, M1 ag confirm -15 and M4 agonist ctr inconclusive.
COc1cccc(-n2c(C)nc3c(cnn3-c3ccc(C)cc3)c2=O)c1 was read as M1 antagonist -0.13, D1 mod 0.082, RORA act -15, HePTP inhibitor -7, M1 ag 0.29 and SF1 activator 7.
Screening COc1ccccc1N(C)S(=O)(=O)c1ccc(C(=O)OCC(=O)NCc2ccco2)cc1 returned M1 antagonist -0.65, RORA act 9, HePTP inhibitor 1, M1 ag 6.9*, SF1 activator 12, M1 ag confirm -19 and M4 agonist ctr -38.
Screening CCOC(=O)N1C(=O)c2cc(OC)ccc2S1(=O)=O returned M1 antagonist -0.00031, D1 mod -0.18, RORA act -21, HePTP inhibitor 1, M1 ag 3.2*, SF1 activator -6, M1 ag confirm inconclusive and M4 agonist ctr inconclusive.
`CCc1ccc2[nH]c(=O)c(CN(Cc3ccccc3)Cc3nnnn3Cc3ccco3)cc2c1` gave RORA act 5, HePTP inhibitor 17 and SF1 activator 1.
For O=C(CSc1n[nH]c(-c2ccccc2)n1)c1ccccc1 the results were M1 antagonist 0.44, D1 mod 1.3, RORA act 28, HePTP inhibitor 2, M1 ag -0.5 and SF1 activator 9.
`CCOC(=O)c1cc2c(=O)n3ccccc3nc2n(Cc2ccco2)c1=NC(=O)c1cccnc1` gave M1 antagonist -1, D1 mod 0.19, RORA act 10, HePTP inhibitor 3, M1 ag 6.2*, SF1 activator -10, M1 ag confirm 146* and M4 agonist ctr 7.7.
`Cn1c2ccccc2c2c(C(=O)NCC3CCCO3)cn(C3CCCC3)c(=O)c21` (stereo not given) gave M1 antagonist 0.0061, D1 mod 0.87, RORA act -9, HePTP inhibitor 8, M1 ag 8.8*, SF1 activator -6, M1 ag confirm -9.8 and M4 agonist ctr -63.
Cc1cccnc1NC(=O)C1CCN(S(=O)(=O)c2ccc3c(c2)CCC(=O)N3)CC1 was read as M1 antagonist 0.48, D1 mod -1, RORA act -6, HePTP inhibitor -7, M1 ag -0.19 and SF1 activator -6.
For CCN(CC)S(=O)(=O)c1cccc(C(=O)NC(C(=O)NC2=NCCS2)C(C)C)c1 (stereo not given) the results were M1 antagonist 1, D1 mod -1, RORA act -13, HePTP inhibitor 2, M1 ag -0.45 and SF1 activator -13.
For Cc1cc(NC(=O)CCN2C(=O)C3C4C=CC(C4)C3C2=O)c2ccccc2n1 (stereo not given) the results were M1 antagonist -0.28, D1 mod -0.25, RORA act 4, HePTP inhibitor -3, M1 ag 3.3*, SF1 activator -6, M1 ag confirm -7.2 and M4 agonist ctr -22.
Nc1nc(SCC(=O)NCCCN2CCOCC2)nc2sc3c(c12)CCC3 was read as M1 antagonist -0.00057, D1 mod -1.3, RORA act -16, HePTP inhibitor 2, M1 ag -0.083 and SF1 activator -1.
